These results are taken from ChEMBL document CHEMBL2424606, “Selective cytotoxicity, inhibition of cell cycle progression, and induction of apoptosis in human breast cancer cells by sesquiterpenoids from Inula lineariifolia Turcz” (Eur J Med Chem, 2013).

One assay deals with MCF-10A. Put plainly: Cytotoxicity against human MCF10A cells assessed as growth inhibition after 72 hrs by MTT assay. It counts as cell-based. Put shortly:
(§1)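 3×10³ cells/well exposed 72 h to compound at 0, 1, 5, 10, 25, 50 μM, DMSO as vehicle control. MTT (5 mg/mL solution) added for 2–4 h at 37°C. Formazan dissolved in DMSO, absorbance read at 570 nm. Viability is mean OD relative to DMSO wells. IC50 from three separate experiments.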

Assay [1] deals with MDA-MB-231. Kind of assay: Cytotoxicity against human MDA-MB-231 cells assessed as growth inhibition after 72 hrs by MTT assay. It counts as functional, cell-based. The settings on record: MDA-MB-231, 72 h. Put shortly: as §1
Assay [2] deals with MCF7. Kind of assay: Cytotoxicity against human MCF7 cells assessed as growth inhibition after 72 hrs by MTT assay. The class given is functional, cell-based. Conditions: MCF7, 72 h. The essentials:
as §1
Background: Tetrazolium assays rely on reduction of a dye to a coloured formazan, in cell work by metabolically active cells.

The test system of assay [3] is MCF7. Kind of assay: Induction of apoptosis in human MCF7 cells after 48 hrs by annexin V-FITC/propidium iodide staining-based flow cytometric analysis. The class given is functional, cell-based. Put shortly: (§2)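 Treatment of 2–3×10⁵ cells with compound at 0, 1 or 5 μM for 48 h. Media plus cells collected, washed in serum-free medium, resuspended in Annexin V binding buffer. Stained with annexin V-FITC and propidium iodide 15 min in the dark at room temperature, then flow cytometry. Early (annexin only) and late (annexin+PI) apoptotic cells counted. Apoptotic index vs untreated cells. Means ± S.D., Student's t-test vs DMSO control.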
(In general: A flow cytometer gives signals particle by particle.)

The test system of assay [4] is MCF7. Kind of assay: Cell cycle arrest in human MCF7 cells assessed as accumulation at G2/M phase after 24 hrs by propidium iodide staining-based flow cytometric analysis. The class given is functional. The essentials: (§3)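 Cells (2–3×10⁵) exposed to test compound at 0, 1 or 2.5 μM for 24 h. Trypsinized, PBS-washed, fixed in 95% ethanol at 4 °C overnight, RNAse-treated, propidium iodide-stained. DNA content measured by flow cytometry for phase distribution.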

The subject of assay [5] is MDA-MB-231. Kind of assay: Cell cycle arrest in human MDA-MB-231 cells assessed as accumulation at G2/M phase at 2.5 uM after 24 hrs by propidium iodide staining-based flow cytometric analysis. It counts as functional. Put shortly: as §3
Assay [6] deals with MDA-MB-231. Put plainly: Cell cycle arrest in human MDA-MB-231 cells assessed as accumulation at S phase at 2.5 uM after 24 hrs by propidium iodide staining-based flow cytometric analysis. The class given is functional. The essentials:
as §3

Assay [7] deals with MDA-MB-231. Kind of assay: Cell cycle arrest in human MDA-MB-231 cells assessed as accumulation at G2/M phase after 24 hrs by propidium iodide staining-based flow cytometric analysis. The class given is functional. Put shortly:
as §3

Assay [8] deals with MCF7. Put plainly: Induction of apoptosis in human MCF7 cells assessed as apoptotic index at 5 uM after 48 hrs by annexin V-FITC/propidium iodide staining-based flow cytometric analysis relative to control. The class given is functional. The essentials: as §2
Assay [9] relates to MDA-MB-231. Kind of assay: Cell cycle arrest in human MDA-MB-231 cells assessed as accumulation at S phase after 24 hrs by propidium iodide staining-based flow cytometric analysis. The class given is functional. The essentials: as §3
Assay [10] relates to MDA-MB-231. Put plainly: Induction of apoptosis in human MDA-MB-231 cells assessed as apoptotic index at 5 uM after 48 hrs by annexin V-FITC/propidium iodide staining-based flow cytometric analysis relative to control. The class given is functional. The essentials:
as §2

Assay [11] has as its system MCF7. Kind of assay: Cell cycle arrest in human MCF7 cells assessed as accumulation at G2/M phase at 2.5 uM after 24 hrs by propidium iodide staining-based flow cytometric analysis. The class given is functional. The essentials: as §3
Assay [12] has as its system MDA-MB-231. Put plainly: Induction of apoptosis in human MDA-MB-231 cells after 48 hrs by annexin V-FITC/propidium iodide staining-based flow cytometric analysis. The class given is functional, cell-based. The essentials: as §2

As a reminder, the IC50 is the concentration needed to halve the response being measured.

Activity calls are given as the source filed them. The calls are words filed in the database; no cut-off is given here. A value given as a limit tells only on which side of the number the result lay.

In the case of `CC(=O)O[C@H]1C(=O)[C@@]2(C)[C@H]([C@H](OC(=O)c3ccccc3)[C@]3(O)C[C@H](OC(=O)[C@H](O)[C@@H](NC(=O)c4ccccc4)c4ccccc4)C(C)=C1C3(C)C)[C@]1(OC(C)=O)CO[C@@H]1C[C@@H]2O` [PACLITAXEL], the IC50 was 0.427 µM in the assay with MCF-10A, 0.087 µM in the assay on MDA-MB-231 [1] and 0.0752 µM with MCF7 [2].
For `C=C1C(=O)O[C@@H]2CC(C)=C3[C@@H](OC(C)=O)C[C@@](C)(O)[C@@H]3[C@@H](O)[C@H]12` the same measures were greater than 50 µM, greater than 50 µM and greater than 50 µM.
In the same order, the values of `C[C@@H]1C2=C[C@H]3[C@@H](C[C@@]2(C)CC[C@@H]1O)OC(=O)[C@@H]3C` are greater than 50 µM, greater than 50 µM and greater than 50 µM.
For `C=C1C(=O)O[C@@H]2CC(C)=C3[C@@H](OC(C)=O)C[C@@](C)(O)[C@@H]3C[C@H]12` [INUCHINENOLIDE B] the same measures were greater than 50 µM, 25.8 µM and 15.5 µM.
For the molecule `CC(=O)O[C@H]1C=C(CCO)[C@@H](C)C[C@H]2OC(=O)[C@@H](C)[C@@H]12`, the IC50 with MCF-10A, with MDA-MB-231 [1] and in the assay with MCF7 [2] was greater than 50 µM each time.
For `C=C1C(=O)O[C@H]2C=C(C)[C@@H]3[C@@H]([C@@H](O)[C@H]12)[C@](C)(O)C[C@@H]3OC(C)=O`, the IC50 is greater than 50 µM in the assay on MCF-10A, 11.4 µM with MDA-MB-231 [1] and 6.2 µM in the assay with MCF7 [2].
As to `C=C1C(=O)O[C@H]2C[C@H](C)[C@@]34C[C@@]5(C(=O)O[C@H]6C=C(C)[C@H]7[C@@H](OC(C)=O)C[C@@](C)(O)[C@@H]7C[C@@H]65)[C@@H](C(C)=C3C[C@H]12)[C@@H]4OC(C)=O`, the IC50 with MCF-10A was greater than 50 µM; in the assay with MDA-MB-231 [1], 10.7 µM; in the assay on MCF7 [2], 3.4 µM.
Regarding `C=C1C(=O)O[C@H]2C[C@@H](C)[C@@H]3C=CC(=O)[C@@]3(C)[C@@H](OC(C)=O)[C@H]12` [BIGELOVIN], the IC50 with MCF-10A came to 26 µM; with MDA-MB-231 [1], 2.3 µM; in the assay on MCF7 [2] it was 2.1 µM.
Consider `C=C1C(=O)O[C@H]2C[C@H](C)[C@@]34C[C@@]5(C(=O)O[C@H]6C[C@@H](C)[C@@H]7[C@@H](OC(C)=O)C[C@H](O)[C@@]7(C)C[C@@H]65)[C@@H](C(C)=C3C[C@H]12)[C@@H]4O`, for which the IC50 is 27.9 µM in the assay on MCF-10A, 2.8 µM in the assay with MDA-MB-231 [1] and 1.6 µM with MCF7 [2]. In addition, the Activity entry with MCF7 [3], in the assay on MCF7 [4], in the assay on MDA-MB-231 [7], in the assay with MDA-MB-231 [9] and in the assay with MDA-MB-231 [12] was “Dose-dependent effect” each time. The result with MDA-MB-231 [5], in the assay on MDA-MB-231 [6] and in the assay on MCF7 [11] was Active. For the same molecule, the results for the “fold change (FC)” value in the assay with MCF7 [8] and in the assay on MDA-MB-231 [10] were 7.6 and 14.2, respectively.
For `C=C1C(=O)O[C@@H]2C[C@H](C)[C@@H]3[C@@H](OC(C)=O)C[C@H](O)[C@@]3(C)C[C@H]12`, the values for the IC50 in the assay on MCF-10A, with MDA-MB-231 [1] and with MCF7 [2] were greater than 50 µM, 12.9 µM and 6.7 µM, respectively.
With `C=C1C(=O)O[C@H]2C[C@H](C)[C@@]34C[C@@]5(C(=O)O[C@H]6C=C(C)[C@H]7[C@@H](OC(C)=O)C[C@@](C)(O)[C@@H]7C[C@@H]65)[C@@H](C(C)=C3C[C@H]12)[C@@H]4O`, the IC50 in the assay with MCF-10A is greater than 50 µM; in the assay with MDA-MB-231 [1], 16.5 µM; with MCF7 [2], 7.8 µM.
For `C=C1C[C@@H]2OC(=O)C(=C)[C@H]2C[C@@H]2[C@@H]1[C@@H](O)C[C@@]2(C)O` the same measures were greater than 50 µM, 21.1 µM and 13.7 µM.
Regarding `C=C1C(=O)O[C@@H]2CC(C)=C3[C@@H](C[C@H]12)[C@](C)(O)C[C@@H]3O`, the IC50 in the assay on MCF-10A, in the assay with MDA-MB-231 [1] and with MCF7 [2] was greater than 50 µM throughout.
As for `C=C1C(=O)O[C@H]2C[C@H](C)[C@H]3[C@@H](O)C[C@@](C)(O)[C@@]34O[C@H]4[C@H]12`, the IC50 in the assay on MCF-10A, with MDA-MB-231 [1] and in the assay with MCF7 [2] was greater than 50 µM in each case.
On to `C=C1C(=O)O[C@@H]2/C=C(\C)CC/C=C(\CO)C[C@@H](O)[C@@H]12` [DEACETYLOVATIFOLIN], for which the IC50 with MCF-10A was 45.7 µM; with MDA-MB-231 [1] it was 13.8 µM; in the assay on MCF7 [2], 6.9 µM.
Turning to `C=C1C(=O)O[C@H]2C[C@H](C)[C@@]34C[C@@]5(C(=O)O[C@H]6/C=C(\C)CC/C=C(\CO)C[C@H](O)[C@@H]65)[C@@H](C(C)=C3C[C@H]12)[C@@H]4OC(C)=O`, the IC50 worked out at 26.4 µM in the assay with MCF-10A, 5.7 µM with MDA-MB-231 [1] and 3.7 µM in the assay on MCF7 [2].
